A word on the inhibition: it is the change of the read-out against control, counted positive when it falls. Broadly, the Inhibition is how much of the control response was suppressed. A word on the inhibition in vivo: it is the relative decrease from the control value, in per cent.

The record followed here is ChEMBL document CHEMBL1125458, “3-O-alkylascorbic acids as free radical quenchers. 3. Protective effect on coronary occlusion-reperfusion induced arrhythmias in anesthetized rats” (1992).

Assay [1] deals with Rattus norvegicus. Put plainly: Effect (10 mg/kg, iv) on coronary reperfusion-induced arrhythmias was assessed in anesthetized rats.(Intervals of ventricular tachycardia (VT)+ventricular fibrillation (VF) within 600 s. The format is functional, Cardiac ventricle.
Assay [2] is filed under the species Rattus norvegicus. Put plainly: Inhibition of lipid peroxidation in rat liver microsomes. The format is functional. On the set-up: concentration or dose not given beside the values. Particulars: dose or concentration not given here. The essentials: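 Wistar rat liver microsomes (2.0 mg protein) in 83.5 mM KCl, 37.2 mM Tris-HCl pH 7.4 with 1 mM ADP, 10 µM FeCl3, 0.02 mM NADPH; compound added in DMF, tested at 10^-5 M. 37 °C, 20 min. Malondialdehyde measured by thiobarbituric acid method, A532; % inhibition, mean ± SD, n = 3–6.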
In general terms: Liver microsomes are vesicles of endoplasmic reticulum, rich in cytochrome P450 enzymes.

Assay [3] has as its system Rattus norvegicus. Put plainly: Effect (1 mg/kg, iv) on coronary reperfusion-induced arrhythmias was assessed in anesthetized rats.(Intervals of ventricular tachycardia (VT)+ventricular fibrillation (VF) within 600 s. The format is functional, Cardiac ventricle.
In assay [4] the test system is Rattus norvegicus. Briefly: Effect (30 mg/kg, po) on coronary reperfusion-induced arrhythmias was assessed in anesthetized rats.(Intervals of ventricular tachycardia (VT)+ventricular fibrillation (VF) within 600 s. The assay is classed as functional, Cardiac ventricle. The method in brief:
(§1)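 Male Wistar rats (350–450 g) dosed orally 1 h before occlusion, then anesthetized with pentobarbital (60 mg/kg ip) and ventilated. LAD ligated 5 min, reperfused 10 min; VT plus VF durations summed within 600 s. Mean ± SE, n = 5–10; line 2 value is the minimum effective dose.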

Assay [5] concerns Rattus norvegicus. Put plainly: Change in heart rate was measured at 1 mg/kg dose(iv) in anesthetized rats. The format is functional. The method in brief:
(§2)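 Anesthetized male Wistar rats (pentobarbital 60 mg/kg ip); compound in saline/1% olive oil/1% Tween 80 given by femoral vein. Lead II ECG recorded and heart rate read by beat-to-beat tachograph for 10 min after dosing; change in beats/min, mean ± SE, n = 3–4.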

In assay [6] the test system is Rattus norvegicus. Briefly: Change in heart rate was measured at 3 mg/kg dose(iv) in anesthetized rats. The assay is classed as functional. The essentials:
as §2

Assay [7] concerns Rattus norvegicus. Briefly: inhibitory activity was tested against anesthetized rats. The assay is classed as functional.
Assay [8] deals with Rattus norvegicus. Briefly: Antiarrhythmic activity against anesthetized rats after intravenous administration. The format is functional, Heart.
Assay [9] has as its system Rattus norvegicus. Briefly: Antiarrhythmic activity against anesthetized rats after peroral administration. The format is functional, Heart. The method in brief: as §1
In assay [10] the test system is Rattus norvegicus. Put plainly: Change in arterial blood pressure was measured at 1 mg/kg dose(iv) in anesthetized rats. The assay is classed as functional, Artery. The essentials:
(§3)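 Male Wistar rats, pentobarbital 60 mg/kg ip, supine. Compound suspended in saline with 1% olive oil and 1% Tween 80, injected via femoral vein. Femoral arterial pressure monitored 10 min after injection; change in mmHg, mean ± SE, n = 3–4.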

For assay [11], the system named is Rattus norvegicus. Briefly: Change in arterial blood pressure was measured at 3 mg/kg dose(iv) in anesthetized rats. The assay is classed as functional, Artery. The essentials: as §3
For assay [12], the system named is Rattus norvegicus. Put plainly: Effect (30 mg/kg, iv) on coronary reperfusion-induced arrhythmias was assessed in anesthetized rats.(Intervals of ventricular tachycardia (VT)+ventricular fibrillation (VF) within 600 s. The format is functional, Cardiac ventricle.
Assay [13] is filed under the species Rattus norvegicus. Put plainly: Inhibitory effect on production of active oxygen species by rat peritoneal exudate macrophages. The assay is classed as functional. On the set-up: concentration or dose not given beside the values. The essentials: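 Peritoneal exudate macrophages harvested 3 days after ip liquid paraffin (male Wistar rats), >90% viable. Assay: 125 mM sodium phosphate pH 6.5, 0.08 mM EDTA, 1.2 U LDH, 0.32 mM NADH, (2–3) × 10^6 cells, compound in DMF, 1 × 10^-4 M. Started with NADH.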

The species named for assay [14] is Cavia porcellus. Put plainly: Inhibitory activity on atrial contractility in isolated Guinea pig right atrea at 0.003 mg/mL concentration. The assay is classed as functional, Cardiac atrium. The essentials:
(§4)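 Right atria from male Hartley guinea pigs (450–550 g), loaded at 0.5 g, in Tyrode's solution at 37 °C gassed with 95% O2/5% CO2. Equilibrated at least 30 min until rate stable within 5 beats/min; spontaneous rate and contractile force recorded on polygraph after compound addition.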

The species named for assay [15] is Cavia porcellus. Briefly: Inhibitory activity on atrial rate in isolated Guinea pig right atrea at 0.003 mg/mL concentration. The assay is classed as functional, Cardiac atrium. The essentials:
as §4

The species entered for assay [16] is Cavia porcellus. Briefly: Inhibitory activity on atrial rate in isolated Guinea pig right atrea at 0.01 mg/mL concentration. The assay is classed as functional, Cardiac atrium. The method in brief:
as §4

The species named for assay [17] is Cavia porcellus. Put plainly: Inhibitory activity on atrial rate in isolated Guinea pig right atrea at 0.03 mg/mL concentration. The assay is classed as functional, Cardiac atrium. The method in brief: as §4
For assay [18], the species on record is Cavia porcellus. Put plainly: Inhibitory activity on atrial contractility in isolated Guinea pig right atrea at 0.01 mg/mL concentration. The format is functional, Cardiac atrium. The essentials:
as §4

The species named for assay [19] is Cavia porcellus. Briefly: Inhibitory activity on atrial contractility in isolated Guinea pig right atrea at 0.03 mg/mL concentration. The format is functional, Cardiac atrium. The method in brief:
as §4

Assay [20] concerns Rattus norvegicus. Briefly: Effect (10 mg/kg, po) on coronary reperfusion-induced arrhythmias was assessed in anesthetized rats.(Intervals of ventricular tachycardia (VT)+ventricular fibrillation (VF) within 600 s. The format is functional, Cardiac ventricle. The essentials: as §1
The test system of assay [21] is Rattus norvegicus. Briefly: Effect (0.3 mg/kg, iv) on coronary reperfusion-induced arrhythmias was assessed in anesthetized rats.(Intervals of ventricular tachycardia (VT)+ventricular fibrillation (VF) within 600 s. The assay is classed as functional, Cardiac ventricle.
Assay [22] concerns Rattus norvegicus. Put plainly: Change in heart rate was measured at mg/kg dose(iv) in anesthetized rats. The format is functional. The essentials:
as §2

The test system of assay [23] is Rattus norvegicus. Briefly: Change in arterial blood pressure was measured at 0.3 mg/kg dose(iv) in anesthetized rats. The assay is classed as functional, Artery. The essentials: as §3
For assay [24], the system named is Rattus norvegicus. Briefly: inhibitory activity was tested against anesthetized rats at 10 mg/kg. The format is functional.

`CCCCCCCCCCCCCCCCC(=O)COC1=C(O)C(=O)OC1C(O)CO` (centres undefined) had an Arrhythmias times in [1] of 521. For the same compound, the inhibition in assay [2] was determined as 43%.

Regarding `CCCCCCCCCCCC1OCC(C2OC(O)=C(O)C2=O)O1` (centres undefined), the Arrhythmias times in [3] is reported as 186; in assay [4], 420.8. Moreover, the Delta heart rate in assay [5] is on record as -10.3 beats min-1; in [6] it was -75 beats min-1. Besides, the Inhibition in [7] is recorded as 19%. The Efficacy was more than 1 mg/kg in assay [8] and 30 mg/kg in [9]. Besides, the Delta blood pressure in [10] was -7 mmHg; in assay [11] it was -30.3 mmHg. The compound also displayed an inhibition in [2] of 89%.

`CCCCCCCCCCCCCCCCCCOC1=C(O)C(=O)OC1C(O)CO` (centres undefined) came in with an Arrhythmias times in [12] of 447. For the same compound, the Inhibition in [13] came out at 53.3%. The compound also yielded an inhibition in assay [2] of 45%.

Regarding `COc1ccc(CCN(C)CCCC(C#N)(c2ccc(OC)c(OC)c2)C(C)C)cc1OC` (centres undefined) [VERAPAMIL], the Inhibition in assay [14] worked out at 49.9%; in assay [15], 37.9%; in assay [16], 63%; in assay [17], 100%; in [18], 77.8%; in [19] it was 100%. Moreover, the Arrhythmias times in assay [20] is 56.7; in assay [21] it was 121. This compound yielded a Delta heart rate in assay [22] of -70 beats min-1. Moreover, in assay [23], the Delta blood pressure was -46.7 mmHg. The Efficacy in assay [8] was more than 0.3 mg/kg; in assay [9] it was 10 mg/kg. The same compound displayed an inhibition in vivo at 10 mg/kg in [24] of 87%. This compound yielded an inhibition in assay [2] of 37%.
